Here are results for 15 compounds from ChEMBL document CHEMBL4428089 (Bioorg Med Chem, 2016).

Each structure is given as a SMILES string. The source made the active and inactive calls. The rule behind the calls is not given here.

The target of experiment [1] is D(3) dopamine receptor (Rattus norvegicus, UniProt P19020). The experiment can be described thus: Displacement of [3H]spiperone from rat D3 dopamine receptor expressed in HEK293 cell membranes after 1 hr. For orientation: Displacement assays read how much labelled ligand stays bound in the presence of the test substance.
Experiment [2] addresses T1, D(3) dopamine receptor (Homo sapiens, UniProt P35462). The experiment can be described thus: Agonist activity at human D3 dopamine receptor expressed in CHO cells by [35S]GTPgammaS binding assay relative to dopamine. It counts as functional, cell-based. The method, boiled down: (§1)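 [35S]GTPγS binding stimulated in CHO cells expressing human D2 or D3 receptors. […] The D2/D3 ratio is the ratio of the EC50 values. Values are means ± SEM of three to five experiments, each run in triplicate.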
A general note: GTPγS resists hydrolysis and so accumulates on activated G proteins.

Experiment [3] concerns the target T2, D(2) dopamine receptor (Homo sapiens, UniProt P14416). The experiment can be described thus: Agonist activity at human D2 dopamine receptor expressed in CHO cells by [35S]GTPgammaS binding assay. It counts as functional, cell-based. The gist of the method:
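[35S]GTPγS binding stimulated in CHO cells expressing human D2 or D3 receptors. The D2/D3 ratio is the ratio of the EC50 values. Values are means ± SEM of three to five experiments, each run in triplicate.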

In experiment [4] the target is T1, D(3) dopamine receptor. The experiment can be described thus: Agonist activity at human D3 dopamine receptor expressed in CHO cells by [35S]GTPgammaS binding assay. It counts as functional, cell-based.
In experiment [5] the target is T2, D(2) dopamine receptor. Briefly: Agonist activity at human D2 dopamine receptor expressed in CHO cells by [35S]GTPgammaS binding assay relative to dopamine. It counts as functional, cell-based. The gist of the method: as §1
The species entered for experiment [6] is Homo sapiens. Briefly: Selectivity ratio of EC50 for human D2 dopamine receptor expressed in CHO cells to EC50 for human D3 dopamine receptor expressed in CHO cells. The experiment is classed as cell-based. The method, boiled down: as §1
The target in experiment [7] is D(2) dopamine receptor (Rattus norvegicus, UniProt P61169). Briefly: Displacement of [3H]spiperone from rat D2L dopamine receptor expressed in HEK293 cell membranes after 1 hr.
The subject of experiment [8] is PC-12. The experiment can be described thus: Neuroprotective activity against 6-OHDA induce toxicity in rat PC12 cells assessed as cell viability preincubated for 24 hrs followed by 6-OHDA addition for 24 hrs by MTT assay. It counts as functional, cell-based. The gist of the method:
(§2)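 PC12 cells were pretreated for 24 h across a concentration range (0.1-30 µM or 1-50 µM, depending on compound). A single dose of 75 µM 6-OHDA was then added for a further 24 h. Cell viability was measured by MTT assay.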
(Tetrazolium assays rely on reduction of a dye to a coloured formazan, in cell work by metabolically active cells.)

For experiment [9], the system named is PC-12. Briefly: Neuroprotective activity against 6-OHDA induce toxicity in rat PC12 cells assessed as cell viability at 30 uM preincubated for 24 hrs followed by 6-OHDA addition for 24 hrs by MTT assay. It counts as functional. The settings on record: read-out: Activity. The gist of the method:
as §2

The species entered for experiment [10] is Rattus norvegicus. The experiment can be described thus: Selectivity ratio of Ki for rat D2L dopamine receptor expressed in HEK293 cells to Ki for rat D3 dopamine receptor expressed in HEK293 cells. It counts as cell-based.
Experiment [11] has as its target Alpha-synuclein (Homo sapiens) (UniProt P37840). Briefly: Inhibition of recombinant alphaSN (unknown origin) fibrillation at 120 uM after 6 days by ThT fluorescence assay. The method, boiled down:
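α-Synuclein was shaken for 6 days with or without the drug. Fibrillization was read by ThT fluorescence, normalized to α-synuclein shaken alone at day 6. Drugs were also tested alone in the ThT read-out. Values are means ± SEM of three independent experiments, compared by one-way ANOVA with Tukey post hoc test.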

For experiment [12], the system named is Rattus norvegicus. The experiment can be described thus: Reversal of reserpine-induced hypolocomotion in Sprague-Dawley rat assessed as locomotor stimulation at 10 umol/kg, ip administered 18 hrs post reserpine challenge measured over 6 hrs. The experiment is classed as functional, organism-based. The gist of the method: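 Rats received reserpine 5 mg/kg s.c. The drug was given at 10 µmol/kg i.p. 18 h after reserpine. Horizontal activity (beam interruptions) was recorded in 30-min intervals and compared with reserpine-only controls. n=3 rats per value, mean ± SEM, one-way ANOVA.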

The target in experiment [13] is Alpha-synuclein (Homo sapiens) (UniProt P37840). Briefly: Induction of recombinant alphaSN (unknown origin) fibrillation at 120 uM after 6 days by ThT fluorescence assay. The gist of the method:
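Cell-free alpha-synuclein aggregation: SN shaken alone or co-incubated with each drug for 6 days. Fibrillization read by thioflavin T fluorescence and normalized to SN shaken alone for six days. Drugs were also run without SN to check for ThT interference. Means ± SEM of three independent experiments; one-way ANOVA with Tukey's post hoc test.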

One may read the Ki as the equilibrium dissociation constant of an inhibitor or competing ligand from its target. Read a low Ki as tighter binding. What is called Emax is the size of the effect at its maximum, as opposed to the concentration needed. For orientation: EC50 means the midpoint of the concentration-response curve. A higher EC50 goes with a need for much substance.

T1 sequence (P35462 whole entry): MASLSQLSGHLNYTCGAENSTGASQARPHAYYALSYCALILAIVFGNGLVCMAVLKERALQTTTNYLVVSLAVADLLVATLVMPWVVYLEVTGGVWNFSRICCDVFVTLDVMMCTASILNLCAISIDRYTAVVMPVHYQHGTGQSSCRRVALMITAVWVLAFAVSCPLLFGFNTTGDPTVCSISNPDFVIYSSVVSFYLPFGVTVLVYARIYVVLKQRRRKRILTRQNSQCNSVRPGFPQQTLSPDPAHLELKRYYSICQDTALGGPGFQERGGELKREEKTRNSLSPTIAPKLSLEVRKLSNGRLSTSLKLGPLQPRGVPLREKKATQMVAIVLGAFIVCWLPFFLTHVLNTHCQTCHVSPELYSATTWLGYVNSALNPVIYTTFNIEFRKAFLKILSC
T2 sequence (P14416 whole entry): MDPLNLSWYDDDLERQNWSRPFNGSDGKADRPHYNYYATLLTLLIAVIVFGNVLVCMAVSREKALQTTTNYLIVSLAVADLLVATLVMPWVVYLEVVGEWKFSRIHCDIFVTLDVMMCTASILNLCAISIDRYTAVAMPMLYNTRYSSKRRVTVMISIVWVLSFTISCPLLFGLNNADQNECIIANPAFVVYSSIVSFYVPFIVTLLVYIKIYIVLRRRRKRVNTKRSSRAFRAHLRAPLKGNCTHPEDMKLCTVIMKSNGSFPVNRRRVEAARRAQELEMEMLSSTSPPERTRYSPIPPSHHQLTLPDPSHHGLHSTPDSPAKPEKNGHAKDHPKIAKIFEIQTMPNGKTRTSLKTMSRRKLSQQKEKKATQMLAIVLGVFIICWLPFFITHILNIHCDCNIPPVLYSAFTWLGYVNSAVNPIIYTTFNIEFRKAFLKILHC
D(3) dopamine receptor (Rattus norvegicus, UniProt P19020), sequence (P19020 whole entry): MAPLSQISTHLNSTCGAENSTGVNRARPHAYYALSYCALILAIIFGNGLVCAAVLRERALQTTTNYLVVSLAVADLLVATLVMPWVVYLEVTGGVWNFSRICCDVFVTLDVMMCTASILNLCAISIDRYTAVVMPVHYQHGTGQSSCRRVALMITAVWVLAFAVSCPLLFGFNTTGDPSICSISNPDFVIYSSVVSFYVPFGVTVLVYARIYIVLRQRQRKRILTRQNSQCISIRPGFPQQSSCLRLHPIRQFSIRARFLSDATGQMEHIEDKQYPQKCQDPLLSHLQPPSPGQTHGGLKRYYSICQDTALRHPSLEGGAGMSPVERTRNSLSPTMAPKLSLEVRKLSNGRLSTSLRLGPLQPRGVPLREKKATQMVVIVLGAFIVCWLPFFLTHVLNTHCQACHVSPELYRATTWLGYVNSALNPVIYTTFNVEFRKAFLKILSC
D(2) dopamine receptor (Rattus norvegicus, UniProt P61169), sequence (P61169 whole entry): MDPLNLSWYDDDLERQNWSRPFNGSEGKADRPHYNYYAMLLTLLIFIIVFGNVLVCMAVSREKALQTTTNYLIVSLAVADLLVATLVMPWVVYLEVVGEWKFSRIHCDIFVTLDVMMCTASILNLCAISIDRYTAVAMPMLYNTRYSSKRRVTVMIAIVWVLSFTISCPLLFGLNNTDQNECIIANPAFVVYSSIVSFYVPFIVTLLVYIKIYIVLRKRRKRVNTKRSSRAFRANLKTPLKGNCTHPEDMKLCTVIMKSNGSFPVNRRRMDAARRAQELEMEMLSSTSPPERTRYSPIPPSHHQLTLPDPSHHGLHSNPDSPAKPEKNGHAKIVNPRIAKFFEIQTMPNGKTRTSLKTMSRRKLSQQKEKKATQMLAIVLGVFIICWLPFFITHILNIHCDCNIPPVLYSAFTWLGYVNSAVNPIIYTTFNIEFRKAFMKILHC

Take `CCCN(CCCCCc1cc(O)ccc1O)[C@H]1CCc2nc(N)sc2C1`: the Ki in [1] came to 0.78 nM. The maximum response (Emax) in [2] came to 90.9%; in experiment [5] it was 88%. The results for the EC50 in experiment [3] and in experiment [4] were 9.3 nM and 1.22 nM, respectively.
For `CCCN(CCC/C=C/c1ccc(O)c(OC)c1)[C@H]1CCc2nc(N)sc2C1`, the Ratio EC50 in [6] came to 1.85. Further, the figures for the Ki in experiment [1] and in [7] were 22.3 nM and 123 nM, respectively. The Emax in experiment [2] was 87.5%; in experiment [5], 84.3%. Also, in experiment [8], the Activity result was “Dose-dependent effect”. The EC50 was 37.7 nM in experiment [3] and 20.4 nM in experiment [4]. Also, the viability at 30 µM in experiment [9] was in the range of 18 to 25%. The Ratio Ki in experiment [10] stood at 6.
With `CCCN(CCCCCc1ccc(O)c(OC)c1)[C@H]1CCc2nc(N)sc2C1`, the Ratio EC50 in experiment [6] was found to be 2.68. For the same compound, the results for the Emax in [2] and in experiment [5] were 94.4% and 96.2%, respectively. For the same compound, the EC50 is 2.09 nM in [3] and 0.78 nM in [4]. For the same compound, the Ratio Ki in experiment [10] is 43.
As for `CCCN(C/C=C/c1ccc(O)c(OC)c1)C1CCc2nc(N)sc2C1` (configuration not stated), the Ratio Ki in experiment [10] turned out to be 119.
`CCCN(CCCCCc1ccc(O)c(O)c1)C1CCc2nc(N)sc2C1` (racemic): the Ratio Ki in experiment [10] was 45.
As for `CCCN(CCCc1ccc(O)c(OC)c1)C1CCc2nc(N)sc2C1` (racemic), the Ratio Ki in experiment [10] was found to be 153.
Compound `CCCN(CCCCCc1ccc(O)c(OC)c1)C1CCc2nc(N)sc2C1` (racemic) displayed a Ki in experiment [1] of 3.62 nM. In addition, the Ratio Ki in [10] is 48.
On to `CCCN(CCC/C=C\c1ccc(O)c(OC)c1)C1CCc2nc(N)sc2C1` (racemic), for which the Ratio Ki in [10] came out at 10.
In the case of `CCCN(CCCCCc1ccc(O)c(O)c1)[C@H]1CCc2nc(N)sc2C1`, the Ratio EC50 in experiment [6] was determined as 8.74. Also, the maximal response (Emax) was 83.4% in experiment [2] and 97.4% in [5]. In experiment [8], the Activity entry was “Dose-dependent effect”. Moreover, the concentration for a half-maximal effect (EC50) in experiment [3] stood at 22.9 nM; in [4] it was 2.62 nM. Moreover, the inhibition entry in experiment [11] was “Active”. In addition, in experiment [12], the outcome was Active. Further, in experiment [9], the viability at 30 µM is 18 to 25%. In addition, the Ratio Ki in experiment [10] was found to be 46.
In the case of `CCCN(CCC/C=C/c1ccc(O)c(OC)c1)C1CCc2nc(N)sc2C1` (racemic), the Ki in experiment [1] was 4.24 nM; in experiment [7], 150 nM. In addition, the Ratio Ki in [10] was 35.
As to `CCCN[C@H]1CCc2nc(N)sc2C1`, in experiment [13], the result was Active.
For `CCCN(CCC)CCc1cccc2c1CC(=O)N2`, in experiment [12], the outcome was Active.
Consider `CCCN(CCCCCc1ccc(O)c(O)c1)[C@H]1CCc2c(O)cccc2C1`, for which, in [6], the Ratio EC50 amounted to 0.82. The Ki in [1] was 0.493 nM; in experiment [7], 4.67 nM. For the same compound, the maximal effect (Emax) was determined as 90.9% in experiment [2] and 88.8% in experiment [5]. Also, in experiment [8], the Activity result is “Dose-dependent effect”. The EC50 in experiment [3] stood at 0.27 nM; in [4], 0.33 nM. In addition, in experiment [11], the inhibition entry is “Active”. Further, the viability at 30 µM in experiment [9] was in the range of 18 to 25%. Also, the Ratio Ki in experiment [10] is 9.
For `CCCN(CCC)C1CCc2c(O)cccc2C1` (configuration not stated), the outcome in [13] was Active.
For the compound `CCCN(CCCCCCc1ccc(O)c(OC)c1)C1CCc2nc(N)sc2C1` (racemic), the inhibition constant Ki came out at 0.675 nM in [1] and 58.5 nM in [7]. Moreover, the Ratio Ki in [10] was found to be 87.
